# From the EternaBench riboswitch data
# Tested on: MS2 coat protein
# Experiment: apparent Kd, MS2 coat protein; higher = weaker binding; RNA-MaP array; FMN 200 µM where present
# Summary of the method: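 In 100 mM Tris-HCl pH 7.5, 80 mM KCl, 4 mM MgCl2, BSA, DTT, yeast tRNA and Tween-20, SNAP-549-labelled MS2 coat protein was titrated from 0.7 or 1.5 nM, doubling to 3 µM, over designs transcribed by stalled E. coli RNA polymerase on Illumina sequencing-chip clusters. This was done first without ligand, then with ligand held constant. After green signal was normalised to red-channel RNA signal and control-cluster median Fmax, the apparent Kd was taken as the median of filtered per-cluster binding-curve fits.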
# [1] = designed as: OFF switch for flavin mononucleotide, no ligand
# [2] = ligand present: flavin mononucleotide, designed as: OFF switch for flavin mononucleotide
# [3] = designed as: ON switch for flavin mononucleotide, no ligand
# [4] = ligand present: flavin mononucleotide, designed as: ON switch for flavin mononucleotide
Sequence,apparent Kd [1] [nM],apparent Kd [2] [nM],apparent Kd [3] [nM],apparent Kd [4] [nM]
UGGCCGAAGUUAGGAUAUUGGUUAGGGACGGACUAAGAAGGAGCACAUACAUGAGGAUCACCCAUGUUAGAAGGUUGUCCUCCA,15.5,13.7,–,–
GGCGGAGUAGGAUAUACAUGAGGAUCACCCAUGUAACCUGAUGGCGUAGGUCUUCUAUGUAGAAGGGCUACGCC,17.4,16.7,–,–
UCAACUCCCGUCAGGAUAUGUUGCUCUAGGGAGCAGUAGAAGGGACAUGAGGAUCACCCAUGUUAUCCGUGUAU,17.2,20.6,–,–
GCGUGACAUGAGGAUCACCCAUGUGAGGAUAUCUGGAUAAUUUUUAUUUUAGAUAUCCAGAGAAGGCACAUGCU,63.8,156,–,–
GUUGUGUGAGGAUAUGCCUGGCCGUGUGGCCGGUUUGGGUGGCAGAAGGUACAUGAGGAUCACCCAUGUACGGG,105,107,–,–
AGAAACUACGAGAAGGACAUGUAAAAUGCCGCAAACAUGAGGAUCACCCAUGUAGGAUAUCGUAGUUUCAGGAUCGUGAGAUCA,6.59,18.1,–,–
GAUCGACCUGAGAAGGCACAUGAGGAUCACCCAUGUUGAACCAUACAUGCCACAAAGUGGCAAUGUGAGGAUAUCAGGUCGAUC,6.54,12.1,–,–
CAUGGAACAUAGGAUAUCUCGCGGCUAGGCUGCAGAGAAGGAUGUACAUGAGGAUCACCCAUGUAUGAUCCAAU,18.9,28.2,–,–
AGCUAGUCAGGAUAUACGAACAUGUCAAAAGACGAGAACGGACAUGAGGAUCACCCAUGUAGAAGGGACUAGCA,55,325,–,–
AGGUACGGUCGAUCAUACCAAGGUAGAAGGCGACUGGGAAUGUGAGACAUGAGGAUCACCCAUGUCGAGGAUAUACCUGAAAGU,192,27.4,–,–
AAUUAGGUCACAGGAUAUACAACAUCCAUAGCUGUAGAAGGGUGUCAAAAUAAUAUCUGACAUGAGGAUCACCCAUGUUUCCAC,–,–,15.8,12.7
AACCCUGCCUAGGAUAUACAAAAGUCACAGCUGGUAGAAGGAGGCACAUGAGGAUCACCCAUGUCACCUCGCUU,13.4,13.7,–,–
UUCGGGAACUCUAUGGGCCGCUACAUGAGGAUCACCCAUGUGCAGGAUAUAGGUGUCACUACCGCCUAGAAGGGCACAGAAAGA,41.4,58.6,–,–
CCCGACCUGAAGUCGAUACGGAGGAGAAGGCGCCUCCUGGGUCCACAUGAGGAUCACCCAUGUGGCGAGGAUAUCCUCAGUUUU,11.8,73.7,–,–
AAUUAUAUACAGAAGGAGUUAUUUAGAGGAUUACUAGGAUAUGUUCACAUGAGGAUCACCCAUGUCAUAUUGGGAUUUAUUAUU,18,24,–,–
CAGAGUAAAGGAUAUACAUGAGGAUCACCCAUGUUUAGACCGACGACACGUCCUAGUUGUAGAAGGUUAUUUUG,82.2,68.7,–,–
AAUAACAGAGGAUAUACUAUUUUAUGUGUUUGUUAUUUUAAACAUGAGGAUCACCCAUGUAGAAGGCUGAAUAA,24.3,22.1,–,–
AUCAGCUCGUCAGGAUAUACGUCACUGCGUCAGCAGUGUGGUAAAAUCACAUGAGGAUCACCCAUGUAGAAGGGACGAGCUGAU,6.18,14.4,–,–
AGUCUCACUGAAGGAUAUGCAGGGUUUCAAGGGUUUCCUGCGACAUGAGGAUCACCCAUGUAAAUGCAGAAGGUCAGGACCCAA,6.63,32.8,–,–
UCCUGGCGAGGAUAUACAAAGUUUUUUACGUUUUGUUACGAACAUGAGGAUCACCCAUGUAGAAGGUGCUACUG,78,67.3,–,–
UGUUGUUCAGGAUAUGAUGUAUAAUACAUGAGGAUCACCCAUGUAGAUCCUGAAUUAACGUCAGAAGGGAAUGUUG,15.1,17,–,–
GGAAAGCGAGGAUAUACAUGAGGAUCACCCAUGUAAACAAACAAACAAACAAACAAAUGUAGAAGGCGCAAAAC,43.9,43,–,–
ACAUGAGACUAAGGAUAUGGUGUACCUACAUGUGACAUGAGGAUCACCCAUGUGGUAAGUAUGACUCAGAAGGUAGAGAUAUGU,–,–,414,37.2
GCAGGAUAAGUGAGGAUAUACCUAUGGAUACAUAGGUAGAAGGUACAUGAGGAUCACCCAUGUUCCUCACCUGC,9.54,10.1,–,–

Sequence,apparent Kd [1] [nM],apparent Kd [2] [nM],apparent Kd [3] [nM],apparent Kd [4] [nM]
CCGACGAAAGUCGAACGAUGUAGCAGAAGGACAUGAGGAUCACCCAUGUCAGCUGUAACAGCCAUGUAGGAUAUGCUACAUCGA,4.41,5.85,–,–
GCGCAAACGCCAAAAGGCGAAAUUACAUGAGGAUCACCCAUGUAGGAUAUCGAUUGCUUUGCAGUCGAGAAGGACAUGAUGCGC,19.2,23.9,–,–
UUGGCGCGAUCCUGGGUCUCACAUGAGGAUCACCCAUGUAGAGAGGAUAUGCAUAGGGCCCAAUGGCAGAAGGCUCUACAUGAG,91.4,57.2,–,–
AGUACUCAAAGAGUACCCAUACGGACAUGAGGAUCACCCAUGUAGGAUAUGCUACUCAAAGAGUAGUAGAAGGACAUAUACCUC,8.91,15.7,–,–
UCCUUGUAAGGAUAUCGACGGCUACUCAAUUAAGCCGAUGCUGAGAAGGUACAUGAGGAUCACCCAUGUCUGGU,52.1,275,–,–
AAGACUAGAGGAUAUACAUGAGGAUCACCCAUGUAACUGUCAGAAAACUGACGGAGAUGUAGAAGGCUAGUCAA,17.7,34.7,–,–
UGUCGGAGCAGAGGAUAUUACAUGAGGAUCACCCAUGUAUGGACCAAUAGCUGGAAACAGCAAUGUAAGAAGGCUGCUCCGACA,18.3,215,–,–
AAACACGGACAUGAGGAUCACCCAUGUGGCGAAAGCCUUGGGAGAAGGCCGAUUGCAAAGCAAUCGGAGGAUAUCCAUACCGUG,–,–,17.8,6.03
UUAGCAUACCGAGGAUAUUCAUAUAAUAAAUAAACAUGAGGAUCACCCAUGUGGCGAAAGCCUAGGGAGAAGGCGGAAUGCUAC,–,–,206,26.5
CAGACCGGCGCAGGAUAUGUCGACAUGAGGAUCACCCAUGUAAGCCUUGUCUGGUCCGGUGUGUGACAGAAGGGUGUCGGCCAA,29.5,21.9,–,–
GGUUCGAAAGUGAGGAUAUGCUGGUCCUUGGAUCAGCAGAAGGCACAUGAGGAUCACCCAUGUCCAAGCGGACC,59,398,–,–
GUAAAUCAUGUAGGAUAUGCAUGGCGAAGCUACGCAGAAGGACAUGAGGAUCACCCAUGUUAUAGCUACCCGUUACGGUGGCAA,100,236,–,–
AGCUACGUUUCGUAGCAGUGUCAUCGAGAAGGCCUUAUAACAUGAGGAUCACCCAUGUUUGCAUGGGAGGAUAUCGAUGAUACA,–,–,20.1,5.63
AACAGUACAGGAUAUACAUGAGGAUCACCCAUGUGAGAAACCACUGGCGUACCAGAAAGUAGAAGGGUACUGGA,79.7,97.8,–,–
GCAGCAUAAAUUAUACAUGAGGAUCACCCAUGUUACAUGUGUAAGGAUAUUGAGGUUAUUAUUGGCAAGAAGGUACAAUGCUGC,–,–,15.2,8.57
GGAUGACAAAGUCAUCCAAUACGAACAUGAGGAUCACCCAUGUAGGAUAUCGUACUCAAAGAGUACGAGAAGGACAUGUGCCUU,37.6,236,–,–
AGCAGUACAGGAUAUACAUGAGGAUCACCCAUGUGAAAAUUAAGUGGCGUACCACAAAGUAGAAGGGUACUGCA,32,117,–,–
UUACAGUACAGGUAGGAUAUGUAGGGUGGUACAUGAGGAUCACCCAUGUAUCCACCCUUCGAACGGCAGAAGGGCCCGUCACUGC,–,–,22,15.4
GUCAUCGCAUGAGGAUAUGCUCGGGUUUCCCGAGCAGAAGGCAUGUCAUAAGACAUGAGGAUCACCCAUGUAGUUAAGAUUGUA,–,–,192,12.5
CCGGAUAUGCAGGAUAUCGUAUCGGAAACGAUACGAGAAGGGUAUACAUGAGGAUCACCCAUGUGCCUUACCGG,19.7,21.9,–,–
GCACUUACGUUAGGAUAUGGAUCGGAAAACGAUCCAGAAGGAAUAUGGGAACAUGAGGAUCACCCAUGUUCCGCAGACAAGUGC,–,–,96.5,39
CCAGGCUUCGAGAAGGACAUGAGGAUCACCCAUGUGCGUGUGAAGCAGCCGUGAGGCUGCAUCAUGUAGGAUAUCGGAGUCUGU,72.2,391,–,–
CUGAGGUCAGGAUAUGCAUGGCGGGACUUGCGUCGUGGCGUGCAGAAGGGACAUGAGGAUCACCCAUGUGGAGG,147,206,–,–
AAUAUGUUGCAGAAGGUUAUAUUUAUAACGUUCCUCAUGACAUGAGGAUCACCCAUGUAAUUGUUGAAGGAUAUGCAAUAUAUU,5.41,5.62,–,–
